Consider 31 molecules from ChEMBL document CHEMBL3407380, “Structure-based design of phthalimide derivatives as potential cyclooxygenase-2 (COX-2) inhibitors: anti-inflammatory and analgesic activities” (Eur J Med Chem, 2015).

The ED50 is the midpoint of the dose-response relation. A word on the IC50: it is the point on the concentration scale where inhibition reaches its midpoint.

Experiment [1] has as its system Mus musculus. Nature of the experiment: Analgesic activity in ip dosed albino Swiss mouse assessed as licking or blowing latency time measured 60 mins post dose by hot plate method. The experiment is classed as functional. The settings on record: 1 h. A general note: In hot-plate and tail-flick tests a longer latency is read as antinociception.
For experiment [2], the target named is T1, Prostaglandin G/H synthase 1 (Ovis aries, UniProt P05979).
T1 sequence (P05979 whole entry): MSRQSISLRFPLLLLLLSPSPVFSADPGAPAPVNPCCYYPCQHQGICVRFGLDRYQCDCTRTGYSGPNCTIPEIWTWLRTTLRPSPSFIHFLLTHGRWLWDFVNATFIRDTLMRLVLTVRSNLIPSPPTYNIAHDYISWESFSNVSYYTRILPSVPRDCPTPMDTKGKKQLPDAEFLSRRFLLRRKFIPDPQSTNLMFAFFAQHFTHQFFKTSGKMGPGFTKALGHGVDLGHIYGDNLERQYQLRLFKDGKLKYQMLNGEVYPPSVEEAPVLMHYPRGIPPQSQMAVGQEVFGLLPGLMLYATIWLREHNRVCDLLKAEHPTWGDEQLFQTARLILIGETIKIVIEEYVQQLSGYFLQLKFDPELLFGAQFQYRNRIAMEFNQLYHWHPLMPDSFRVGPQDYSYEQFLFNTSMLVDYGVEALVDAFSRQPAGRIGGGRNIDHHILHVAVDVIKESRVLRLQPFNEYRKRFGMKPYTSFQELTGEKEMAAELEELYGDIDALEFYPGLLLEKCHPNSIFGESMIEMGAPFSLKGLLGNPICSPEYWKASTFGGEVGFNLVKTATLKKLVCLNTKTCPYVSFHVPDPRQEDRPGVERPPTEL
Nature of the experiment: Inhibition of ovine COX1 assessed as inhibition of PGF2alpha production from PGH2 preincubated for 5 mins before arachidonic acid addition measured after 2 mins by enzyme immunoassay. An outline of the steps: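 Ovine COX-1 from a COX-1/COX-2 inhibitor screening kit, in 0.1 M Tris-HCl pH 8.0. Enzyme was incubated with inhibitor for 5 min at 37 °C. Arachidonic acid (100 µM solution) was then added, and the reaction was stopped with 1 M HCl after 2 min. Prostaglandins were quantified by competitive acetylcholinesterase-tracer EIA read at 410 nm.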

For experiment [3], the system named is Rattus norvegicus. Nature of the experiment: Antiinflammatory activity in ip dosed Sprague-Dawley rat assessed as inhibition of carrageenan-induced paw edema measured 2 hrs post dose by displacement plethysmometer analysis. It is filed as functional.

For the molecule `COc1cc(CN2C(=O)c3cccc4cccc(c34)C2=O)cc(OC)c1OC`, the ED50 was determined as 88 mg/kg in experiment [1] and 115 mg/kg in experiment [3]. Moreover, the IC50 in experiment [2] was > 100 µM.
The corresponding values for `COc1ccc(CN2C(=O)c3ccccc3C2=O)cc1` are 107 mg/kg, 162 mg/kg and 110 µM.
The corresponding values for `COc1cc(CN2C(=O)c3c(Cl)c(Cl)c(Cl)c(Cl)c3C2=O)cc(OC)c1OC` are 54.7 mg/kg, 144 mg/kg and > 100 µM.
In the same order, the values of `COc1ccc(CN2C(=O)c3ccc(C(C)(C)C)cc3C2=O)cc1` are 96.1 mg/kg, 137 mg/kg and > 100 µM.
`O=C1c2ccccc2C(=O)N1Cc1ccc(F)cc1`: the ED50 in experiment [1] is 90 mg/kg; in experiment [3], 170 mg/kg. Also, the IC50 in experiment [2] amounted to 116 µM.
As for `O=C1c2cc(Cl)c(Cl)cc2C(=O)N1Cc1ccc(F)cc1`, in experiment [2], the IC50 was > 100 µM.
Still for that read-out and setting: the same measure for `COc1ccc(CN2C(=O)CCC2=O)cc1`: > 100 µM.
`COc1cc(CN2C(=O)CCC2=O)cc(OC)c1OC`: the ED50 in experiment [1] was 95 mg/kg; in experiment [3], 180 mg/kg. Also, in experiment [2], the 50% inhibitory concentration (IC50) is > 100 µM.
On to `O=C1C2CC=CCC2C(=O)N1Cc1ccc(F)cc1` (configuration not stated), for which the IC50 in experiment [2] was > 100 µM.
On to `COc1cc(CN2C(=O)c3ccccc3C2=O)cc(OC)c1OC`, for which the ED50 in experiment [1] is 110 mg/kg; in experiment [3], 149 mg/kg. Moreover, the IC50 in experiment [2] was > 100 µM.
In the same order, the values of `COc1cc(CN2C(=O)c3nccnc3C2=O)cc(OC)c1OC` are 40.5 mg/kg, 119 mg/kg and > 100 µM.
In the same order, the values of `COc1cc(CN2C(=O)c3cc(Cl)c(Cl)cc3C2=O)cc(OC)c1OC` are 57.4 mg/kg, 67 mg/kg and 120 µM.
The corresponding values for `COc1ccc(CN2C(=O)c3cccc4cccc(c34)C2=O)cc1` are 119 mg/kg, 129 mg/kg and > 100 µM.
With `COc1cc(CN2C(=O)c3ccc(C(C)(C)C)cc3C2=O)cc(OC)c1OC`, the ED50 in experiment [1] turned out to be 79.3 mg/kg; in experiment [3] it was 147 mg/kg. Moreover, the concentration for half-maximal inhibition (IC50) in experiment [2] was > 100 µM.
In the same order, the values of `COc1cc(CN2C(=O)c3ccc([N+](=O)[O-])cc3C2=O)cc(OC)c1OC` are 27.6 mg/kg, 54 mg/kg and 120 µM.
For `COc1cc(CN2C(=O)c3ccc(C)cc3C2=O)cc(OC)c1OC`, in experiment [2], the IC50 was > 100 µM. For the same molecule, the ED50 in experiment [3] was 130 mg/kg.
Regarding `O=C1c2c(Cl)c(Cl)c(Cl)c(Cl)c2C(=O)N1Cc1ccc(F)cc1`, the IC50 in experiment [2] is > 100 µM.
In the case of `O=C1c2ccc([N+](=O)[O-])cc2C(=O)N1Cc1ccc(F)cc1`, the 50% effective dose (ED50) was 35 mg/kg in experiment [1] and 127 mg/kg in experiment [3]. In addition, in experiment [2], the IC50 was > 100 µM.
Consider `COc1ccc(CN2C(=O)c3nccnc3C2=O)cc1`, for which the 50% effective dose (ED50) in experiment [1] turned out to be 106 mg/kg; in experiment [3] it was 159 mg/kg. For the same molecule, in experiment [2], the IC50 was found to be 117 µM.
As for `COc1ccc(CN2C(=O)c3ccc(C)cc3C2=O)cc1`, the 50% effective dose (ED50) was 80.5 mg/kg in experiment [1] and 153 mg/kg in experiment [3]. Moreover, the IC50 in experiment [2] is > 100 µM.
Consider `O=C1c2cccc3cccc(c23)C(=O)N1Cc1ccc(F)cc1`, for which the IC50 in experiment [2] was > 100 µM.
Still for that read-out and setting: in the case of `O=C1CCC(=O)N1Cc1ccc(F)cc1` it was > 100 µM.
The same measure, in the same setting: the same measure for `CC(C)(C)c1ccc2c(c1)C(=O)N(Cc1ccc(F)cc1)C2=O`: > 100 µM.
In the case of `COc1cc(CN2C(=O)C3CC=CCC3C2=O)cc(OC)c1OC` (configuration not stated), the ED50 in experiment [1] worked out at 125 mg/kg; in experiment [3], 171 mg/kg. The IC50 in experiment [2] is > 100 µM.
Consider `COc1ccc(CN2C(=O)c3c(Cl)c(Cl)c(Cl)c(Cl)c3C2=O)cc1`, for which the figures for the 50% effective dose (ED50) in experiment [1] and in experiment [3] were 52.9 mg/kg and 103 mg/kg, respectively. In addition, the half-maximal inhibitory concentration (IC50) in experiment [2] is > 100 µM.
For the molecule `COc1ccc(CN2C(=O)C3CC=CCC3C2=O)cc1` (configuration not stated), the 50% inhibitory concentration (IC50) in experiment [2] is > 100 µM.
Take `Cc1ccc2c(c1)C(=O)N(Cc1ccc(F)cc1)C2=O`: the 50% effective dose (ED50) is 97 mg/kg in experiment [1] and 172 mg/kg in experiment [3]. In addition, the IC50 in experiment [2] was > 100 µM.
In the same order, the values of `COc1ccc(CN2C(=O)c3cc(Cl)c(Cl)cc3C2=O)cc1` are 51.2 mg/kg, 75 mg/kg and 131 µM.
Regarding `Cc1ccc(-c2cc(C(F)(F)F)nn2-c2ccc(S(N)(=O)=O)cc2)cc1` [CELECOXIB], in experiment [1], the ED50 worked out at 71 mg/kg.
With `COc1ccc(CN2C(=O)c3ccc([N+](=O)[O-])cc3C2=O)cc1`, the 50% effective dose (ED50) in experiment [1] is 17 mg/kg; in experiment [3] it was 68 mg/kg. For the same molecule, in experiment [2], the half-inhibitory concentration (IC50) was 119 µM.
With `O=C1c2nccnc2C(=O)N1Cc1ccc(F)cc1`, in experiment [2], the IC50 was > 100 µM.
